Measured values from ChEMBL document CHEMBL1165943, “Design and synthesis of new anticancer pyrimidines with multiple-kinase inhibitory effect” (Bioorg Med Chem, 2010).

How the values were obtained:
Type in all cases: functional
HL-60(TB) = assay: Cytotoxicity against human HL-60(TB) cells assessed as cell growth at 10 uM; details: for growth at 10 µM: Homo sapiens, HL-60, read-out: Activity
How it was run: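 Single-concentration 10 µM screen of HL-60(TB) within the 60-line panel, grown in RPMI 1640 with 5% FBS. The drug from DMSO stock is incubated 48 h at 37 °C, settled cells are TCA-fixed and SRB-stained, and absorbance is read at 515 nm. Percent growth is reported, and inhibition % is taken as 100 minus growth %.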

K562 = assay: Cytotoxicity against human K562 cells assessed as cell growth at 10 uM; details: for growth at 10 µM: Homo sapiens, K562, read-out: Activity
How it was run: (§1)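 Single-dose screen at 10 μM across the 60-cell-line panel. Cells grown in RPMI 1640 with 5% FBS and 2 mM L-glutamine, seeded at 5,000–40,000 cells/well according to doubling time, and treated 24 h later. Exposure lasted 48 h at 37 °C, 5% CO₂. Adherent cells were fixed with cold TCA, suspension cells were fixed settled, and both were stained with SRB and read at 515 nm. Growth % was recorded, with inhibition % = 100 − growth %.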

MOLT-4 = assay: Cytotoxicity against human MOLT4 cells assessed as cell growth at 10 uM; details: for growth at 10 µM: Homo sapiens, MOLT-4, read-out: Activity; how it was run: as §1
SR = assay: Cytotoxicity against human SR cells assessed as cell growth at 10 uM; how it was run: as §1
EKVX = assay: Cytotoxicity against human EKVX cells assessed as cell growth at 10 uM; details: for growth at 10 µM: Homo sapiens, EKVX, read-out: Activity
How it was run: (§2)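 Single-concentration screen at 10 μM across the 60-cell-line panel (nine tissue types); growth percentage recorded per cell line, with inhibition taken as 100 minus growth percentage.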

HOP-62 = assay: Cytotoxicity against human HOP62 cells assessed as cell growth at 10 uM; details: for growth at 10 µM: Homo sapiens, HOP-62, read-out: Activity; how it was run: as §2
NCI-H322M = assay: Cytotoxicity against human NCI-H322M cells assessed as cell growth at 10 uM; details: for growth at 10 µM: Homo sapiens, NCI-H322M, read-out: Activity; how it was run: as §1
NCI-H460 = assay: Cytotoxicity against human NCI-H460 cells assessed as cell growth at 10 uM; details: for growth at 10 µM: Homo sapiens, NCI-H460, read-out: Activity; how it was run: as §1
NCI-H522 = assay: Cytotoxicity against human NCI-H522 cells assessed as cell growth at 10 uM; details: for growth at 10 µM: Homo sapiens, NCI-H522, read-out: Activity; how it was run: as §1
HCC 2998 = assay: Cytotoxicity against human HCC2998 cells assessed as cell growth at 10 uM; details: for growth at 10 µM: Homo sapiens, HCC 2998, read-out: Activity; how it was run: as §2
HCT-116 = assay: Cytotoxicity against human HCT116 cells assessed as cell growth at 10 uM; details: for growth at 10 µM: Homo sapiens, HCT-116, read-out: Activity; how it was run: as §2
HCT-15 = assay: Cytotoxicity against human HCT15 cells assessed as cell growth at 10 uM; details: for growth at 10 µM: Homo sapiens, HCT-15, read-out: Activity; how it was run: as §2
HT-29 = assay: Cytotoxicity against human HT-29 cells assessed as cell growth at 10 uM; details: for growth at 10 µM: Homo sapiens, HT-29, read-out: Activity; how it was run: as §2
KM12 = assay: Cytotoxicity against human KM12 cells assessed as cell growth at 10 uM; details: for growth at 10 µM: Homo sapiens, KM12, read-out: Activity; how it was run: as §1
SW-620 = assay: Cytotoxicity against human SW620 cells assessed as cell growth at 10 uM; details: for growth at 10 µM: Homo sapiens, SW-620, read-out: Activity; how it was run: as §1
SF-268 = assay: Cytotoxicity against human SF268 cells assessed as cell growth at 10 uM; details: for growth at 10 µM: Homo sapiens, SF-268, read-out: Activity; how it was run: as §1
SF-295 = assay: Cytotoxicity against human SF295 cells assessed as cell growth at 10 uM; how it was run: as §1
SF-539 = assay: Cytotoxicity against human SF539 cells assessed as cell growth at 10 uM; details: for growth at 10 µM: Homo sapiens, SF-539, read-out: Activity; how it was run: as §1
SNB-75 = assay: Cytotoxicity against human SNB75 cells assessed as cell growth at 10 uM; details: for growth at 10 µM: Homo sapiens, SNB-75, read-out: Activity; how it was run: as §1
U-251 = assay: Cytotoxicity against human U251 cells assessed as cell growth at 10 uM; details: for growth at 10 µM: Homo sapiens, U-251, read-out: Activity; how it was run: as §1
Malme-3M = assay: Cytotoxicity against human MALME-3M cells assessed as cell growth at 10 uM; how it was run: as §1
M14 = assay: Cytotoxicity against human M14 cells assessed as cell growth at 10 uM; details: for growth at 10 µM: Homo sapiens, M14, read-out: Activity; how it was run: as §1
SK-MEL-2 = assay: Cytotoxicity against human SK-MEL-2 cells assessed as cell growth at 10 uM; details: for growth at 10 µM: Homo sapiens, SK-MEL-2, read-out: Activity; how it was run: as §1
SK-MEL-28 = assay: Cytotoxicity against human SK-MEL-28 cells assessed as cell growth at 10 uM; details: for growth at 10 µM: Homo sapiens, SK-MEL-28, read-out: Activity; how it was run: as §1
SK-MEL-5 = assay: Cytotoxicity against human SK-MEL-5 cells assessed as cell growth at 10 uM; details: for growth at 10 µM: Homo sapiens, SK-MEL-5, read-out: Activity; how it was run: as §1
IGROV-1 = assay: Cytotoxicity against human IGROV1 cells assessed as cell growth at 10 uM; details: for growth at 10 µM: Homo sapiens, IGROV-1, read-out: Activity; how it was run: as §1
OVCAR-3 = assay: Cytotoxicity against human OVCAR-3 cells assessed as cell growth at 10 uM; details: for growth at 10 µM: Homo sapiens, OVCAR-3, read-out: Activity; how it was run: as §1
OVCAR-4 = assay: Cytotoxicity against human OVCAR4 cells assessed as cell growth at 10 uM; how it was run: as §1
OVCAR-8 = assay: Cytotoxicity against human OVCAR8 cells assessed as cell growth at 10 uM; details: for growth at 10 µM: Homo sapiens, OVCAR-8, read-out: Activity; how it was run: as §1
NCI/ADR-RES = assay: Cytotoxicity against human NCI/ADR-RES cells assessed as cell growth at 10 uM; details: for growth at 10 µM: Homo sapiens, NCI/ADR-RES, read-out: Activity; how it was run: as §1
SK-OV-3 = assay: Cytotoxicity against human SKOV3 cells assessed as cell growth at 10 uM; details: for growth at 10 µM: Homo sapiens, SK-OV-3, read-out: Activity; how it was run: as §1
ACHN = assay: Cytotoxicity against human ACHN cells assessed as cell growth at 10 uM; details: for growth at 10 µM: Homo sapiens, ACHN, read-out: Activity; how it was run: as §2
CAKI-1 = assay: Cytotoxicity against human Caki1 cells assessed as cell growth at 10 uM; details: for growth at 10 µM: Homo sapiens, CAKI-1, read-out: Activity; how it was run: as §2
TK-10 = assay: Cytotoxicity against human TK10 cells assessed as cell growth at 10 uM; details: for growth at 10 µM: Homo sapiens, TK-10, read-out: Activity; how it was run: as §1
UO-31 = assay: Cytotoxicity against human UO31 cells assessed as cell growth at 10 uM; details: for growth at 10 µM: Homo sapiens, UO-31, read-out: Activity; how it was run: as §1
DU-145 = assay: Cytotoxicity against human DU145 cells assessed as cell growth at 10 uM; details: for growth at 10 µM: Homo sapiens, DU-145, read-out: Activity; how it was run: as §2
T47D = assay: Cytotoxicity against human T47D cells assessed as cell growth at 10 uM; details: for growth at 10 µM: Homo sapiens, T47D, read-out: Activity; how it was run: as §1
MDA-MB-468 = assay: Cytotoxicity against human MDA-MB-468 cells assessed as cell growth at 10 uM; details: for growth at 10 µM: Homo sapiens, MDA-MB-468, read-out: Activity; how it was run: as §1

FC(F)(F)c1cc(Nc2nccc(-c3ccc(-c4ccccc4)nc3)n2)cc(C(F)(F)F)c1
growth at 10 µM (HL-60(TB)): 113%
growth at 10 µM (K562): 91.5%
growth at 10 µM (MOLT-4): 93.4%
growth at 10 µM (SR; Homo sapiens, SR, read-out: Activity): 97.8%
growth at 10 µM (EKVX): 101%
growth at 10 µM (HOP-62): 110%
growth at 10 µM (NCI-H322M): 99.7%
growth at 10 µM (NCI-H460): 107%
growth at 10 µM (NCI-H522): 83.3%
growth at 10 µM (HCC 2998): 124%
growth at 10 µM (HCT-116): 81.6%
growth at 10 µM (HCT-15): 99.9%
growth at 10 µM (HT-29): 86%
growth at 10 µM (KM12): 105%
growth at 10 µM (SW-620): 110%
growth at 10 µM (SF-268): 105%
growth at 10 µM (SF-295; Homo sapiens, SF-295, read-out: Activity): 114%
growth at 10 µM (SF-539): 95.8%
growth at 10 µM (SNB-75): 86.8%
growth at 10 µM (U-251): 99.1%
growth at 10 µM (Malme-3M; Homo sapiens, Malme-3M, read-out: Activity): 123%
growth at 10 µM (M14): 81.4%
growth at 10 µM (SK-MEL-2): 91.6%
growth at 10 µM (SK-MEL-28): 109%
growth at 10 µM (SK-MEL-5): 102%
growth at 10 µM (IGROV-1): 77.8%
growth at 10 µM (OVCAR-3): 114%
growth at 10 µM (OVCAR-4; Homo sapiens, OVCAR-4, read-out: Activity): 95%
growth at 10 µM (OVCAR-8): 94.1%
growth at 10 µM (NCI/ADR-RES): 101%
growth at 10 µM (SK-OV-3): 94.6%
growth at 10 µM (ACHN): 96%
growth at 10 µM (CAKI-1): 91.6%
growth at 10 µM (TK-10): 99.5%
growth at 10 µM (UO-31): 87.2%
growth at 10 µM (DU-145): 109%
growth at 10 µM (T47D): 80.1%
growth at 10 µM (MDA-MB-468): 110%

CC(=O)c1ccccc1-c1ccc(-c2ccnc(NC(=O)Nc3cc(C(F)(F)F)cc(C(F)(F)F)c3)n2)cn1
growth at 10 µM (HL-60(TB)): 101%
growth at 10 µM (K562): 90.8%
growth at 10 µM (MOLT-4): 88.3%
Activity (SR): 19.97%
growth at 10 µM (EKVX): 91%
growth at 10 µM (HOP-62): 95.6%
growth at 10 µM (NCI-H322M): 85%
growth at 10 µM (NCI-H460): 95.9%
growth at 10 µM (NCI-H522): 90.1%
growth at 10 µM (HCC 2998): 105%
growth at 10 µM (HCT-116): 69.9%
growth at 10 µM (HCT-15): 93.2%
growth at 10 µM (HT-29): 96.3%
growth at 10 µM (KM12): 93.8%
growth at 10 µM (SW-620): 81.8%
growth at 10 µM (SF-268): 94.4%
Activity (SF-295): 110.95%
growth at 10 µM (SF-539): 87%
growth at 10 µM (SNB-75): 72%
growth at 10 µM (U-251): 85.1%
Activity (Malme-3M): 105.41%
Activity (M14): 102.28%
Activity (SK-MEL-2): 95.01%
Activity (SK-MEL-28): 109.71%
Activity (SK-MEL-5): 97.2%
Activity (IGROV-1): 78.4%
Activity (OVCAR-3): 126.52%
Activity (OVCAR-4): -18.53%
Activity (OVCAR-8): 83.37%
Activity (NCI/ADR-RES): 87.74%
Activity (SK-OV-3): 91.88%
Activity (ACHN): 88.77%
Activity (CAKI-1): 81.28%
Activity (TK-10): 102.3%
Activity (UO-31): 76.28%
Activity (DU-145): 91.19%
Activity (T47D): 82.59%
Activity (MDA-MB-468): 81.95%

CC(=O)c1ccccc1-c1ccc(-c2ccnc(NC(=O)Nc3cc(C(F)(F)F)cc(C(F)(F)F)c3)n2)cn1.Cl
Activity (HL-60(TB)): 98.79%
Activity (K562): 80.11%
Activity (MOLT-4): 93.09%
Activity (SR): 97.1%
Activity (EKVX): 87.92%
Activity (HOP-62): 90.22%
Activity (NCI-H322M): 92.06%
Activity (NCI-H460): 93.37%
Activity (NCI-H522): 77.27%
Activity (HCC 2998): 88.79%
Activity (HCT-116): 81.77%
Activity (HCT-15): 95.89%
Activity (HT-29): 95.08%
Activity (KM12): 92.08%
Activity (SW-620): 95.07%
Activity (SF-268): 83.42%
Activity (SF-295): 80.92%
Activity (SF-539): 91.97%
Activity (SNB-75): 77.47%
Activity (U-251): 86.33%
Activity (Malme-3M): 85.32%
growth at 10 µM (M14): 98.2%
growth at 10 µM (SK-MEL-2): 78.8%
growth at 10 µM (SK-MEL-28): 103%
growth at 10 µM (SK-MEL-5): 103%
growth at 10 µM (IGROV-1): 91%
growth at 10 µM (OVCAR-3): 108%
Activity (OVCAR-4): 98.42%
growth at 10 µM (OVCAR-8): 90.8%
growth at 10 µM (NCI/ADR-RES): 80.9%
growth at 10 µM (SK-OV-3): 76.5%
growth at 10 µM (ACHN): 91%
growth at 10 µM (CAKI-1): 78.4%
growth at 10 µM (TK-10): 90.3%
growth at 10 µM (UO-31): 75%
growth at 10 µM (DU-145): 109%
growth at 10 µM (T47D): 85.4%
growth at 10 µM (MDA-MB-468): 74.7%
